# Measurements pooled from the literature.
# Lines come from different studies, so protocols differ.
# Target: Serine/threonine-protein kinase 38 (STK38, Homo sapiens, UniProt Q15208)
SMILES,effect on,technique,tested at,remaining binding [%]
O=C(NCCCN1CCOCC1)c1ccc(Nc2ncc(Cl)c(-c3ccc(Cl)s3)n2)cc1,binding,competition with immobilised ligand,1 µM,76
c1cncc(-c2cccc(Nc3nccc(NC4CCCCC4)n3)c2)c1,binding,competition with immobilised ligand,10 µM,89
COc1ncc2cc3ccccc3nc2c1C#N,cell-free assay,competition with immobilised ligand,5 µM,94
O=C(NCc1ncc(C(F)(F)F)cc1Cl)c1ccc2c(c1)C1(CCS(=O)(=O)CC1)[C@H](C1CC1)N2S(=O)(=O)c1ccc(F)cc1,cell-free assay,competition with immobilised ligand,1 µM,92
N[C@H]1CCN(c2nccc(-c3cnn4ncccc34)n2)C1,binding,,1 µM,100
Cn1nc(C(F)(F)F)cc1-c1cnc(N2CCc3cc(S(=O)(=O)Nc4c(F)cc(Cl)cc4F)cc(N4CCCC4=O)c32)nc1,cell-free assay,competition with immobilised ligand,1 µM,97
c1cnn2ncc(-c3ccnc(N4CCC45COC5)n3)c2c1,binding,,1 µM,87
Cc1nc(N2CC[C@@H](O)C2)ncc1-c1cc(C(F)(F)F)cc2[nH]ncc12,binding,competition with immobilised ligand,1 µM,95
O=C(Nc1c[nH]nc1C(=O)NC1CCNCC1)c1cc(F)cc(F)c1,binding,competition with immobilised ligand,1 µM,97
O=C(c1ccc(Nc2nccc(-c3cc4ccccc4s3)n2)cc1)N1CCC(N2CCCC2)CC1,binding,competition with immobilised ligand,1 µM,76
C[C@@H](c1ccc(-n2cnc3c(N)ncnc32)cc1)N1CCc2nn(C)c(Cc3ccccc3)c2C1=O,binding,competition with immobilised ligand,0.1 µM,71
C[C@@]1(Cc2ccc(C#N)cc2)C(=O)N(c2cc(Cl)cc(Cl)c2)c2ncc(C(=O)NC3(c4nc(C5CCC5)no4)CC3)n21,cell-free assay,competition with immobilised ligand,1 µM,100
O=C(c1ccc(Nc2ncc(Cl)c(-c3ccc(Cl)s3)n2)cc1)N1CCC(N2CCCC2)CC1,binding,competition with immobilised ligand,1 µM,67
CN(c1nccc(-c2cnn3ncccc23)n1)C1CC1,binding,,1 µM,100
CCN1CCN(Cc2ccc(C(=O)Nc3ccc(C)c(Oc4ccc5c(c4)CC(=O)N5)c3)cc2C(F)(F)F)CC1,binding,competition with immobilised ligand,1 µM,100
CN(C)c1nccc(-c2cnc3ncccn23)n1,binding,,1 µM,79
COc1ccc2c(O[C@@H]3C[C@H]4C(=O)N[C@]5(C(=O)O)CC5/C=C\CCCCC[C@H](NC(=O)OC5CCCC5)C(=O)N4C3)cc(-c3csc(NC(=O)C(C)C)n3)nc2c1C (stereo partly drawn),cell-free assay,competition with immobilised ligand,1 µM,50
CN(CCCC(F)(F)F)c1nccc(-c2cnn3ncccc23)n1,binding,,1 µM,100
COc1cnc(Nc2cccc(S(N)(=O)=O)c2)nc1N1CCN(c2ccccc2)C(=O)C1,binding,competition with immobilised ligand,1 µM,84
CCOC(=O)c1cc2cc(-c3cc(C(=O)NCc4ccc(C(=O)O)cc4)nn3C)ccc2[nH]1,cell-free assay,competition with immobilised ligand,0.1 µM,95
C[C@@H]1CCN(c2nccc(-c3cnn4ncccc34)n2)C1,binding,,1 µM,72
